ChEMBL document CHEMBL1140638, “Kipukasins, nucleoside derivatives from Aspergillus versicolor” (2007)
The source made the active and inactive calls. The calls are words filed in the database; no cut-off is given here.

Columns and labels:
Fusarium verticillioides = experiment: Antifungal activity against Fusarium verticillioides NRRL 25457 at 200 ug/disk; assay type: functional, organism-based
Staphylococcus aureus = experiment: Antibacterial activity against Staphylococcus aureus ATCC 29213 at 100 ug/disk; assay type: functional
How it was run: (§1)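 Disk diffusion assay with 100 μg of compound per disk. Strains used were Staphylococcus aureus ATCC 29213 and Bacillus subtilis ATCC 6051. The read-out was the diameter of the zone of inhibition in mm.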

Candida albicans = experiment: Antifungal activity against Candida albicans ATCC 14053 at 200 ug/disk; assay type: functional, organism-based
Bacillus subtilis = experiment: Antibacterial activity against Bacillus subtilis at 100 ug/disk; assay type: functional; how it was run: as §1
Aspergillus flavus = experiment: Antifungal activity against Aspergillus flavus NRRL 6541 at 200 ug/disk; assay type: functional, organism-based

| Compound | Activity (Fusarium verticillioides) | Activity (Staphylococcus aureus) | Activity (Candida albicans) | Activity (Bacillus subtilis) | Activity (Aspergillus flavus) | zone of inhibition at 100 µg/disc (Staphylococcus aureus; read-out: IZ) [mm] | zone of inhibition at 100 µg/disc (Bacillus subtilis; read-out: IZ) [mm] |
| --- | --- | --- | --- | --- | --- | --- | --- |
| COc1cc(C)c(C(=O)O[C@H]2[C@@H](O)[C@H](n3ccc(=O)[nH]c3=O)O[C@@H]2CO)c(OC)c1 | inactive | inactive | inactive | inactive | inactive |  |  |
| COc1cc(C)c(C(=O)O[C@H]2[C@@H](OC(C)=O)[C@H](n3ccc(=O)[nH]c3=O)O[C@@H]2CO)c(OC)c1 | inactive |  | inactive |  | inactive | 18 |  |
| COc1cc(O)cc(C)c1C(=O)O[C@H]1[C@@H](O)[C@H](n2ccc(=O)n(C)c2=O)O[C@@H]1CO | inactive | inactive | inactive | inactive | inactive |  |  |
| COc1cc(O)cc(C)c1C(=O)O[C@H]1[C@@H](OC(C)=O)[C@H](n2ccc(=O)[nH]c2=O)O[C@@H]1CO | inactive |  | inactive |  | inactive |  | 12 |
| COc1cc(C)c(C(=O)O[C@@H]2[C@H](O)[C@@H](CO)O[C@H]2n2ccc(=O)[nH]c2=O)c(OC)c1 | inactive | inactive | inactive | inactive | inactive |  |  |
| COc1cc(C)c(C(=O)O[C@H]2[C@@H](OC(C)=O)[C@H](n3ccc(=O)[nH]c3=O)O[C@@H]2CO)c(O)c1 | inactive | inactive | inactive | inactive | inactive |  |  |
| COc1cc(O)cc(C)c1C(=O)O[C@H]1[C@@H](OC(C)=O)[C@H](n2ccc(=O)n(C)c2=O)O[C@@H]1CO | inactive | inactive | inactive | inactive | inactive |  |  |
